Structures are written as SMILES. pIC50: −log10 of the molar value. The source made the active and inactive calls. No cut-off for these calls is given here.

For data set [1], the system named is Liver. Put plainly: Inhibition of ischemic and reperfusion-induced of GSH activity in Sprague-Dawley rat hepatic tissue at 26.6 mM before ischemic period by DTNB reduction assay. The note with it: 2.26 mM, in the assay text read “2.26 mM” for “26.6 mM”. Format: functional, tissue-based. Summed up:
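Total glutathione in liver homogenate from perfused rat livers after cold ischemia/reperfusion, measured colorimetrically via DTNB reduction at 405 nm; normalized to Bradford protein; percent of untreated controls.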

For data set [2], the system named is Liver. Description: Effect on ischemic and reperfusion-induced injury in Sprague-Dawley rat hepatic tissue at 2.26 mM before ischemic period assessed as ALT level. It is filed as functional, tissue-based. Conditions: Sprague-Dawely. The method in brief:
(§1)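 Male Sprague–Dawley rats (200–240 g) livers perfused with Krebs–Henseleit buffer pH 7.4, 37 °C; 2.26 mM compound or solvent injected via portal vein before 6 h cold ischemia at 4 °C; reperfused 150 min at 37 °C. Perfusate ALT, AST, LDH measured over time on clinical analyzer at 37 °C; mean ± SEM, n = 3.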

In data set [3] the test system is HEK293. Put plainly: Antioxidant activity in human HEK293 cells loaded with dihyfrofluresceindiacetate at 1 mM. Format: functional. The method in brief: (§2)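 HEK 293 cells grown to 85–90% confluency, pretreated 2 h with compound (40 μM) or NAC (1 mM); 20 μM dihydrofluorescein diacetate loaded during final 30 min at 37 °C in dark; washed, then 1 mM H2O2 for 20 min. Fluorescence ex 485/em 535 nm versus corresponding controls; mean ± SEM, n = 4.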

The subject of data set [4] is Liver. Description: Effect on ischemic and reperfusion-induced injury in Sprague-Dawley rat hepatic tissue at 2.26 mM before ischemic period assessed as LDH level. It is filed as functional, tissue-based. The note with it: Sprague-Dawely. The method in brief:
as §1

Data set [5] has as its target RAC-alpha serine/threonine-protein kinase (Rattus norvegicus) (UniProt P47196). Description: Inhibition of AKt phosphorylation in Sprague-Dawley rat ischemic reperfusion treated hepatic tissue at 2.26 mM before ischemic period by Western blot analysis. The method in brief:
(§3)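 Rat livers given 2.26 mM or solvent via portal vein before 6 h cold ischemia and 150 min reperfusion. Western blot with antibodies to Bcl-xl or phospho-Akt (Ser-473, Thr-308), overnight at 4 °C, HRP secondary; β-actin loading control; densitometry; untreated livers as control; n = 3.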
Background: Immunoblotting shows a protein as a band on a membrane.

In data set [6] the test system is HEK293. Description: Cytotoxicity against human HEK293 cells upto 10 to 300 uM after 3 hrs by MTT assay. Format: cell-based. Conditions: hek293, 3 h. Summed up:
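HEK 293 cells near 85–90% confluency exposed 3 h to 10–300 μM; MTT added, 1 h at 37 °C; formazan dissolved in DMSO and absorbance read at 550 nm.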
On the technique in general: Tetrazolium dyes change colour on reduction, which living cells bring about.

Data set [7] deals with Bcl-2-like protein 1 (Rattus norvegicus) (UniProt P53563). Put plainly: Reduction of Bcl-xl level in Sprague-Dawley rat ischemic-reperfused hepatic tissue at 2.26 mM treated before ischemic period by Western blot analysis. Format: functional. The method in brief: as §3
Bcl-2-like protein 1 (Rattus norvegicus), sequence (P53563 whole entry, the tested form may be a part): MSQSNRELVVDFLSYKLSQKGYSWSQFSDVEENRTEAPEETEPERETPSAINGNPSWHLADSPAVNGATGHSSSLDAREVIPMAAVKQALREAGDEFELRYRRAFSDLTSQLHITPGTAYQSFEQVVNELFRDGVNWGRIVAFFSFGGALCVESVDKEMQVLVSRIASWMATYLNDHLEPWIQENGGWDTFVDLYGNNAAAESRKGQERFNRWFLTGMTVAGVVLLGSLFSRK
Data set [8] has as its system Liver. Description: Inhibition of ischemic and reperfusion-induced SOD activity in Sprague-Dawley rat hepatic tissue at 26.6 mM before ischemic period by pyragallol method. It is filed as functional, tissue-based. Conditions: 2.26 mM, in the assay text read “2.26 mM” for “26.6 mM”. The method in brief:
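Perfused rat livers (portal-vein pretreatment before 6 h cold ischemia, 150 min reperfusion). Tissue SOD activity by pyrogallol autoxidation method (one unit inhibits autoxidation 50%), normalized to Bradford protein, expressed as percent of untreated controls; mean ± SEM, n = 3.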

Data set [9] is described as follows: Antioxidant activity assessed as superoxide radical anion scavenging activity after 100 secs by xanthine/xanthine oxidase method. It is filed as functional. Summed up: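 Cell-free chemiluminescence: 1 mM xanthine with test solution (5–80 μM), reaction started by injecting 1 mM luminol and 0.5 U/mL xanthine oxidase (stock concentrations). Light read for 100 s at 37 °C; output as RLU or area under the curve, relative to solvent control (100%); n = 9.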

The target in data set [10] is T1, Caspase-3 (Rattus norvegicus) (UniProt P55213).
T1 sequence (whole entry): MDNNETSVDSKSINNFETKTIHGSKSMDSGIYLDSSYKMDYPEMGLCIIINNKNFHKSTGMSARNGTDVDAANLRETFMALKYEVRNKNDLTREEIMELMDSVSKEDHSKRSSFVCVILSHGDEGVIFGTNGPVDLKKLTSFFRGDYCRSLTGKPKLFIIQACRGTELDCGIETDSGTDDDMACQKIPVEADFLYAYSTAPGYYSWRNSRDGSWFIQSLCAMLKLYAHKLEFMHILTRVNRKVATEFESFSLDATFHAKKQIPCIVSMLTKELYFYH
Put plainly: Induction of caspase 3 in Sprague-Dawley rat ischemic-reperfused hepatic tissue assessed as generation of free fluorescent 7-amino-4-trifluoro-methylcoumarin at 2.26 mM treated before ischemic period. The method in brief:
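Isolated perfused rat livers (2.26 mM or solvent into portal vein, 6 h 4 °C cold ischemia, 150 min reperfusion). Tissue extracts incubated with Ac-DEVD-AFC; AFC fluorescence ex 385/em 505 nm; untreated livers set as 1; mean ± SEM, n = 3.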

The subject of data set [11] is Liver. Put plainly: Effect on ischemic and reperfusion-induced injury in Sprague-Dawley rat hepatic tissue at 2.26 mM before ischemic period assessed as AST level. It is filed as functional, tissue-based. Conditions: Sprague-Dawely. Summed up: as §1
Data set [12] has as its system HEK293. Put plainly: Antioxidant activity in human HEK293 cells loaded with dihyfrofluresceindiacetate at 40 uM. It is filed as functional. The method in brief:
as §2

For data set [13], the system named is Liver. Put plainly: Inhibition of ischemic and reperfusion-induced oxidative stress in Sprague-Dawley rat hepatic tissue at 26.6 mM before ischemic period assessed as decrease in 8-isoprostane level. The note with it: 2.26 mM, in the assay text read “2.26 mM” for “26.6 mM”. It is filed as functional, tissue-based. The method in brief: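 Liver homogenates from perfused rat livers after cold ischemia/reperfusion; 8-isoprostane by competitive EIA with acetylcholinesterase conjugate, absorbance 412 nm; percent of untreated controls.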

Data set [14] in a line: Inhibition of TNF-alpha-induced NF-kappaB activation expressed in human HEK293 cells preincubated for 2 hrs before TNFalpha challenge by leuciferase reporter gene assay. Format: cell-based. Summed up:
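HEK 293 cells transiently transfected (Ca2+-phosphate) with NF-κB-driven firefly luciferase plasmid, replated 1×10^5 cells/well, grown 16 h; preincubated 2 h with 5–60 μM, then 1 ng/mL TNF-α for 6 h; PDTC 50 μM positive control. Lysate luciferase read; solvent-treated = 100%; mean ± SEM, n = 3.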
A general note: In a reporter assay the amount or activity of a reporter protein is the signal.

The species named for the next data set is Rattus norvegicus. Description: Inhibition of ischemia-reperfusion-induced NF-kappaB binding activity in Sprague-Dawley rat liver at 2.26 mM treated prior to ischemic reperfusion by EMSA.

RAC-alpha serine/threonine-protein kinase (Rattus norvegicus), sequence (P47196 whole entry, the tested form may be a part): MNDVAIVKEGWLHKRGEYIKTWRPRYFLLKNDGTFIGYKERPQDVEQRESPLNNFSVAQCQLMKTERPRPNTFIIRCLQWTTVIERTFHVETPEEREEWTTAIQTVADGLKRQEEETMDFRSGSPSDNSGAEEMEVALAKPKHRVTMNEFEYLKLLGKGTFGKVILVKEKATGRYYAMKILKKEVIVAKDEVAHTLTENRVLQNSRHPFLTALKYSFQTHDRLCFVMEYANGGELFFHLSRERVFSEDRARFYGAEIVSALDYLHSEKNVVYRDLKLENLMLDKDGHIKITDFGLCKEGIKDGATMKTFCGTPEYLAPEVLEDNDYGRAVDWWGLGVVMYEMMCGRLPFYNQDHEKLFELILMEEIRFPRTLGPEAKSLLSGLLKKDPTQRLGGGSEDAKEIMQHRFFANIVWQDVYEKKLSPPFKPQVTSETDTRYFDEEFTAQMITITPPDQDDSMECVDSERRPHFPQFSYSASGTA

Usually pIC50 stands for the negative decadic logarithm of the IC50, by convention in mol/L. `COc1cc(O)c(CC=C(C)C)c(O)c1C(=O)/C=C/c1ccc(O)cc1` [XANTHOHUMOL]: the inhibition result (with Liver [1]; in [5]; in the data set on Liver [8]; in the data set with Liver [13]; in the data set listed under Rattus norvegicus) was “Active” throughout. Also, the outcome with Liver [2], in the data set on Liver [4] and in the data set on Liver [11] was inactive. The Activity in the data set with HEK293 [3] is given as 46.2%; in the data set on HEK293 [6], “Non-toxic”; in the data set on HEK293 [12] it was 71.9%. The result in [7] and in data set [10] was Active. Moreover, the pIC50 was 4.82 in [9] and 4.46 in [14].

For the origin of these results see ChEMBL document CHEMBL1154284, “Antioxidant effects of xanthohumol and functional impact on hepatic ischemia-reperfusion injury” (J Nat Prod, 2009).
